An excerpt weighted towards active compounds, which were near 1.3% of everything screened.
TDP2 inh: blocks human TDP2 phosphodiesterase activity; actives 0.34% (n = 370,000); O95551; recombinant TDP2, T5PNP hydrolysis, p-nitrophenol absorbance 415 nm; inhibition, % at 12.8 µM;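 active means inhibition above the mean of all tested compounds plus 3 SD, set per campaign, cut at about 25% in these data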;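 further: 0% = DMSO with enzyme and 100% = buffer with substrate but no TDP2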
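Assay system: recombinant human TDP2 / Reagent: T5PNP substrate at 5 mM, a TopII-DNA adduct mimic / Measured by: epi absorbance from released p-nitrophenol / Evaluation: % inhibition relative to enzyme-containing and enzyme-free wells / Control set: enzyme-free and DMSO wells / Replicates: each compound tested once, singlicate / Schedule: enzyme reaction with compound for 2 h at 37 °C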
LEDGF integ inh: blocks HIV-1 LEDGF/p75-dependent DNA integration | TR-FRET IN-LEDGF/p75 DNA integration, Eu/Cy5 | inhibition, % at 3.7 µM | actives 0.64% (n = 370,000);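 active means inhibition above the screen-wide mean plus 3 SD, cut at about 13% in these data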;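 further: signal is the Cy5 over europium emission ratio at 671 and 618 nm; 0% = plate median of compound wells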
ASAP1 GAP inh: ASAP1 ArfGAP inhibition | Q9ULH1 | ASAP1-stimulated ARF1 GTP hydrolysis, GDP FP detection | inhibition, % at 16.5 µM | actives 0.19% (n = 360,000);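 further: 0% = vehicle with enzyme and substrate and 100% = no enzyme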
ARFGAP1 inhibitor: rat ARFGAP1 inhibition; Arfgap1-stimulated ARF1 GTP hydrolysis, GDP FP detection; inhibition, % at 16.5 µM; actives 0.26% (n = 360,000); AID 651572;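 active means inhibition above a per-plate limit, mean inhibition of low control wells plus 3 SD, cut at about 25% in these data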;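 further: 0% = DMSO wells with enzyme and 100% = wells lacking Arfgap1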
Target sequence (Q62848 1-136 limits assumed): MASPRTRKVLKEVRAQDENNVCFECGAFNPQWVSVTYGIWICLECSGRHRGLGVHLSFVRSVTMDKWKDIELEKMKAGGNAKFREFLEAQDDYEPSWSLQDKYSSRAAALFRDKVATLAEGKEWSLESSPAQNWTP
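Material: truncated rat Arfgap1 GAP domain; Incubation: compound-enzyme preincubation 20 min, reaction 120 min, detection 60 min, 25 °C; Read-out: percent inhibition of Arfgap1-stimulated GTP hydrolysis; Technique: FP, GDP Alexa 633 tracer displaced from anti-GDP antibody, 620/688 nm; Controls: No-Arfgap1 wells (100%) versus DMSO full-reaction wells (0%); Replication: single well per compound.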
Casp6 inh: caspase-6 (human) enzyme inhibition; purified caspase-6, Z-VEID-R110 cleavage fluorescence; inhibition, % at 12.5 µM; actives 0.53% (n = 350,000); AID 686996;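 active means mean inhibition across replicates at least about 35%, with every replicate also reaching that limit, limit read from the data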;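 further: 0% = median of neutral control wells and 100% = no fluorescence left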
Target sequence (P55212 24-179 limits assumed): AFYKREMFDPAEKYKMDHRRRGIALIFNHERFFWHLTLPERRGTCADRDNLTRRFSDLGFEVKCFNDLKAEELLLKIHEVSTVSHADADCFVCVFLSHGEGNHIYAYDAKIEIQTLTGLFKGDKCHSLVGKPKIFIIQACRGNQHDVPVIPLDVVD
Target sequence (P55212 194-293 limits assumed): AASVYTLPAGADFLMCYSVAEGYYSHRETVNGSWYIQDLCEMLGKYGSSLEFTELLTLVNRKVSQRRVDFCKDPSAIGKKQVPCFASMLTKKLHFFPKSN
TDP2 inh conf: confirmation of human TDP2 inhibitors; inhibition, % at 12.8 µM; actives 22% (n = 1,100); shares compounds with TDP2 inh; recombinant human TDP2, absorbance read-out;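 further: 0% = vehicle with enzyme and 100% = no enzyme buffer only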
IN multimer up: HIV-1 integrase multimerization activation, counter-screen. actives 17% (n = 2,000). activation, % at 7.7 µM. TR-FRET HIV-1 integrase multimerization, biochemical. shares compounds with LEDGF integ inh. AID 1053131; in the data active means activation above about 8.9%
TRFRET interf: optically interferes with TR-FRET readout in LEDGF counter-screen | AID 1053135 | 2,000 tested, under 10 active | TR-FRET optical interference counterscreen, HIV-1 IN multimerization | inhibition, % at 7.7 µM | shares compounds with LEDGF integ inh;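 active means inhibition above the mean over all tested compounds plus 3 SD, which no compound reached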;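 further: 0% = integrase with antibodies and DMSO and 100% = antibodies without integrase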
LEDGF integ conf: LEDGF/p75-dependent HIV-1 integration inhibition, confirmation | shares compounds with LEDGF integ inh | TR-FRET LEDGF/p75-dependent HIV-1 integration, biochemical | inhibition, % at 3.7 µM | actives 36% (n = 2,000); in the data active means inhibition above about 14%
The depositor's hits bear a star; . = no result given. Unless noted, no stated cut-off is given here; in the data, active means inhibition above about 25%; inactive means the rest.

SMILES | TDP2 inh | LEDGF integ inh | ASAP1 GAP inh | ARFGAP1 inhibitor | Casp6 inh | TDP2 inh conf | IN multimer up | TRFRET interf | LEDGF integ conf
CSc1ccc(/C=N\Nc2nncn2N)cc1 | 64* | 40* | -1 | 5 | 12 | 6 | -1 | 3 | -5
CC(C(=O)Nc1cccc([N+](=O)[O-])c1)N1C(=O)NC2(CCCC2)C1=O (stereo unspecified) | 9 | -4 | 1 | 3 | 0 | . | . | . | .
COc1ccccc1N(/N=C1\Sc2ccccc2C1=O)C(C)=O | 28* | 17* | 13 | 9 | 3 | 45* | 0 | -1 | 23*
O=C1c2cccc(Cl)c2C(=O)c2c1cccc2N1CCCC1 | 26* | 32* | 3 | -7 | . | 5 | 1 | -6 | -9
Oc1ccc(Cl)cc1CNc1cccc2cccnc12 | 32* | 37* | 10 | -5 | 84* | 5 | 0 | 1 | 5
Cc1[nH]c2ccccc2c1SCC(=O)NC1CCCCC1 | -1 | 0 | -6 | -1 | 1 | . | . | . | .
O=S(=O)(Nc1cc(Sc2cccc3cccnc23)c(O)c2ccccc12)c1ccccc1 | 33* | 17* | -1 | -7 | -1 | 7 | 0 | -1 | -11
CCOc1ccc(NC(=O)CCC(=O)NNS(=O)(=O)c2ccccc2[N+](=O)[O-])cc1 | 5 | 1 | 2 | -3 | -2 | . | . | . | .
O=C(CNc1cccc2ccccc12)N/N=C/C=C/c1ccco1 | 5 | -1 | 11 | 8 | 3 | . | . | . | .
NC1=C(Cl)C(=O)c2ccc(S(N)(=O)=O)cc2C1=O | 76* | 29* | 57* | 17 | 100* | 74* | 12* | -42 | 76*
CCOc1ccc(C2/C(=C(\O)c3ccc4c(c3)OCCO4)C(=O)C(=O)N2CCCn2ccnc2)cc1OC (stereo unspecified) | -6 | 2 | -6 | 9 | -2 | . | . | . | .
O=C(Nc1ccc2c(c1)OCO2)c1csc([C@@H]2C[C@H](O)[C@@H](CO)O2)n1 | -10 | 5 | 5 | 0 | -1 | . | . | . | .
CC(=O)C1=C(C)NC2(O)c3ccccc3C(=O)C12O (stereo unspecified) | 5 | 4 | -5 | -9 | . | . | . | . | .
CCOc1ccc(NC(=O)C2CCCN(S(=O)(=O)c3ccc4c(c3)CC(C)N4C(C)=O)C2)cc1 (stereo unspecified) | 5 | -1 | 20 | -12 | -1 | . | . | . | .
CC(C)CC(=O)NC(=S)Nc1ccc(N2CCN(C(=O)c3cccs3)CC2)cc1 | 9 | 0 | -3 | 1 | -1 | . | . | . | .
CCc1nnc(N/N=C/c2ccc(-c3ccc([N+](=O)[O-])cc3)o2)n1N | 68* | 46* | -8 | 1 | 6 | -5 | 9 | -31 | 4
COc1cccc(C(c2c(C)[nH]n(-c3ccccc3)c2=O)c2c(C)[nH]n(-c3ccccc3)c2=O)c1O | 80* | 23* | -5 | 6 | 5 | 6 | 5 | -27 | 7
COc1ccc2[nH]c3c(NCCN(C(C)C)C(C)C)ncnc3c2c1 | 3 | -1 | 0 | 14 | . | . | . | . | .
Oc1c(Br)cc(Br)cc1CNc1cccc2cccnc12 | 36* | 40* | 1 | 4 | 0 | 27* | 0 | -1 | 21*
NS(=O)(=O)c1cc(C(=O)OCC(=O)Nc2ccccc2[N+](=O)[O-])ccc1Cl | -2 | -3 | 3 | 9 | -3 | . | . | . | .
COc1ncccc1C(=O)Nc1c(-c2ccccc2)[nH][nH]c1=O | 15 | 4 | -2 | -8 | 2 | . | . | . | .
O=S(=O)(Nc1ccccc1-c1ccccc1)c1ccccc1 | -6 | -4 | 13 | -1 | -10 | . | . | . | .
CCOc1ccccc1N1CC(C(=O)Nc2ccccc2N2CCCC2)CC1=O (stereo unspecified) | 8 | 4 | -2 | -1 | 3 | . | . | . | .
Nn1cnnc1N/N=C/c1cc(Br)cc(Br)c1O | 54* | 44* | 4 | -14 | . | -5 | 1 | -2 | -16
CCC(C)(C)n1nnnc1C(c1ccc(C)cc1)N1CCSCC1 (stereo unspecified) | -4 | 1 | -5 | 10 | . | . | . | . | .
SMILES | TDP2 inh | LEDGF integ inh | ASAP1 GAP inh | ARFGAP1 inhibitor | Casp6 inh | TDP2 inh conf | IN multimer up | TRFRET interf | LEDGF integ conf
COc1ccc(COCC(O)CN2CCCC(C(F)(F)F)C2)cc1 (stereo unspecified) | -2 | 1 | 4 | -3 | 1 | . | . | . | .
COc1ccc(C2=NN(c3ccccc3)C(=O)/C2=C\c2ccc(O)c(OC)c2)cc1 | 46* | 17* | 18 | 3 | 4 | 2 | 1 | -5 | -2
C/C(=C\C(=O)c1ccccc1)Nc1ccc(O)cc1 | 21 | 20* | 13 | 11 | . | . | 3 | -14 | 0
CCCNC(=O)N1CC2(C1)[C@H](c1ccccc1)[C@H](CO)N2C(=O)C1CCCCC1 | . | . | . | . | 0 | . | . | . | .
Cc1[nH]n(-c2ccccc2)c(=O)c1C(c1ccc(O)c([N+](=O)[O-])c1)c1c(C)[nH]n(-c2ccccc2)c1=O | 89* | 38* | -2 | 18 | . | 9 | 4 | -19 | -4
OC[C@H]1Nc2ccc(-c3cccc(F)c3)cc2[C@@H]2[C@H]1CCN2Cc1ccncc1 | . | . | . | . | 2 | . | . | . | .
O=C(COC(=O)c1ccc(O)cc1)Nc1cc(S(=O)(=O)N2CCOCC2)ccc1Cl | 1 | -3 | 8 | 0 | 3 | . | . | . | .
O=C(O)c1cc(O)c2c(c1)[C@H]([C@H]1c3cc(C(=O)O)cc(O)c3C(=O)c3c(O[C@@H]4O[C@H](CO)[C@@H](O)[C@H](O)[C@H]4O)cccc31)c1cccc(OC3O[C@H](CO)[C@@H](O)[C@H](O)[C@H]3O)c1C2=O (stereo partly specified) | 46* | 82* | 9 | -7 | 83* | 51* | 74* | -261 | 80*
CCN(CCO)c1ccc(NC(=S)Nc2cccc(S(=O)(=O)N(C)C)c2)cc1 | 36* | 24* | -2 | -19 | 8 | 11 | 5 | -18 | 6
COc1ccc(-c2cc(=O)[nH][nH]2)cc1 | 61* | 15* | -11 | -3 | . | 0 | 3 | -9 | 3
CCCCOc1ccc(C2CCC(C(C)=O)C(C)C2)cc1 (stereo unspecified) | 7 | -3 | -9 | 11 | 3 | . | . | . | .
Cc1cc2c(N)cccc2nn1 | 77* | 73* | 0 | -3 | . | 57* | 8 | -28 | 78*
Cc1nnc(N/N=C\c2ccc(-c3ccccc3[N+](=O)[O-])o2)n1N | 78* | 43* | -16 | -4 | 15 | 20 | 4 | -14 | -5
O=C1Cc2ccccc2C(=O)N1c1ccccc1 | -2 | 10 | 1 | -5 | 26 | . | . | . | .

Assay outcomes as filed in PubChem.
